Calls of active or inactive are those of the source.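 The calls were made as follows: active = half-maximal effective dose for blocking growth of human endothelial cells at most 100 µM; inactive = the rest.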
Each compound was assayed on HUVEC proliferation, viability ATP luminescence (assay: growth suppression of umbilical vein endothelial cells – cell-based, HUVEC, ATP luminescence, dose response (AID 822);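 also: cells exposed to compound for 72 h before the ATP read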).
Procedure, shortened: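 Test system: HUVEC; Input: 1250 HUVEC cells seeded per well; Doses: 0.039–20 µM, 0.2% DMSO; Evaluation: % viability versus median cell-only wells, EC50 from 4-parameter fit; Medium: EBM plus 2% FBS; Incubation: compound treatment 72 h, 37 °C; Signal: luminescent ATP measurement with CellTiter-Glo reagent; Plate: collagen-coated multiwell plates.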

| Structure (SMILES) | EC50 |
| --- | --- |
| Cc1ccc2c(c1)NC(=O)C(CC(=O)NCCCN1CCN(c3cc(Cl)ccc3C)CC1)O2 (stereo not drawn) | 7.12 µM |
| CCOC(=O)c1cnc(-n2nc(C)cc2C)nc1NC1CCCCC1 | 0.27 µM |
| CC1=C(C(=O)OCc2ccc3c(c2)OCO3)C(c2ccccc2)NC(=O)N1 (stereo not drawn) | 14.1 µM |
| O=C(CC1CCCCC1)c1c(O)c2ccccc2oc1=O | 4.66 µM |
| CCOC(=O)c1c(NC(=O)CSc2nc(C)cc(C)c2C#N)sc(C(C)=O)c1C | 4.87 µM |
| CCOc1ccc(Nc2oc(-c3ccc(Cl)cc3)nc2C#N)cc1 | > 10 µM (inactive) |
| Cc1ccc(-c2nn3c(C)nnc3s2)cc1NC(=O)c1ccc(-c2cccc(Cl)c2)o1 | 4.71 µM |
| O=C(CCC1COc2ccccc2O1)Nc1ccc(Cl)cn1 (stereo not drawn) | 17.6 µM |
| CC(C)(C)c1nn(-c2ccccc2)c2[nH]c(=O)c(CNCc3ccc4c(c3)OCO4)cc12 | 8.15 µM |
| O=C1CCCc2c1[nH]c1ccc(Br)cc21 | > 10 µM (inactive) |
| Cc1sc2nc(SCC(=O)C(C)(C)C)n(Cc3ccco3)c(=O)c2c1C | 13.9 µM |
| Nc1nc(Nc2cccc3ccccc23)nc(C2CCCC2=O)n1 (stereo not drawn) | 11.4 µM |
| CSc1nc2c(cnn2-c2ccc(C)c(C)c2)c(=O)[nH]1 | 17.8 µM |
| O=C(Nc1ccc2nn(-c3ccccc3)nc2c1)c1ccc2c(c1)OCCO2 | 20 µM |
| CCn1c(SCC(N)=O)nnc1-c1ccc2[nH]c(C)c(C)c2c1 | > 10 µM (inactive) |
| Cc1ccccc1CS(=O)(=O)c1nnc([C@H](Cc2ccccc2)NC(=O)OC(C)(C)C)o1 | 11.4 µM |
| Cc1cc(C)n(-c2nc(NCCCO)c3c4c(sc3n2)CCCC4)n1 | 2.41 µM |
| Cc1cc(=O)[nH]c2ccc(Cl)cc12 | > 10 µM (inactive) |
| COC(=O)CCS(=O)(=O)c1nc(-c2ccccc2)cc(C(F)(F)F)n1 | 9.83 µM |
| CCn1cc(C(=O)NCc2ccc3c(c2)OCO3)c(=O)c2cc(F)c(N3CCN(C(=O)c4ccco4)CC3)cc21 | 10.4 µM |
| COc1ccccc1-c1cc(C(=O)Nc2cc(C)n(Cc3ccc(Cl)cc3)n2)no1 | 5.84 µM |
| N#CC1=C(N)Oc2cc(Nc3ccccc3)ccc2C1c1ccncc1 (stereo not drawn) | 1.32 µM |

| Structure (SMILES) | EC50 |
| --- | --- |
| COc1ccc2nc(Nc3nc(CSc4nnnn4-c4ccccc4)cc(=O)[nH]3)nc(C)c2c1 | 4.49 µM |
| N#Cc1c(NCCN)nc(NCc2ccccc2)c2c1CCN(Cc1ccccc1)C2 | 13.3 µM |
| Cc1cc(C)c2oc(-c3ccc(Cl)c(NC(=O)c4ccc(C#N)cc4F)c3)nc2c1 | 10.9 µM |
| CCOC(=O)c1c(C)[nH]c(C(=O)OC/C(O)=C(\C#N)c2nc3ccccc3[nH]2)c1C | 11.6 µM |
| COc1cc(/C=c2\s/c(=C(/C#N)C(=O)N3CCCC3)n(-c3ccccc3)c2=O)ccc1O | 16.3 µM |
| CCOC(=O)c1c(N)sc2c(OC)c(Br)ccc12 | 16.8 µM |
| COc1cc(NC(=O)Nc2cccc(Cl)c2)c(OC)cc1NC(=O)CN1CCCCC1 | 5.49 µM |
| CCOC(=O)N1CCN(c2ncnc3c2oc2nc(C(C)C)c4c(c23)CCC4)CC1 | 19.4 µM |
| Cc1ccc(C)n1NC(=O)c1ccccc1O | > 10 µM (inactive) |
| CC(C)OCCCN1C(=O)c2[nH]nc(-c3ccccc3O)c2C1c1cccc(Cl)c1 (stereo not drawn) | 15.7 µM |
| c1ccc(-c2nc3nonc3nc2-c2ccccc2)cc1 | 3.46 µM |
| CCOC(=O)c1cnc(-n2nc(C)cc2C)nc1NCCc1ccccc1 | 12.7 µM |
| N#CC(c1ccccc1)c1ccc2c(C(F)(F)F)cc(C(F)(F)F)nc2n1 (stereo not drawn) | 16.7 µM |
| O=c1cc(-c2ccccc2)[nH]n1-c1nc2ccccc2[nH]1 | 6.25 µM |
| c1ccc2c(c1)oc1c(Nc3ccc(CN4CCOCC4)cc3)ncnc12 | 5.35 µM |
| O=C(Nc1nnc(-c2ccc3c(c2)CCCC3)o1)c1ccc(Cl)cc1Cl | 2.25 µM |
| CC(C)C1Cc2c(sc3[nH]c(=S)n(Cc4ccccc4)c(=O)c23)CO1 (stereo not drawn) | 3.05 µM |
| COC(=O)c1c(NC(=O)c2ccco2)sc(C(=O)Nc2ccc(F)cc2)c1C | 2.98 µM |
| Cc1cccc(NC(=O)c2cc(NC(=O)c3ccco3)ccc2N2CCCCC2)c1 | 13.3 µM |
| CC(C)COC(=O)c1ccc2c(c1O)C(=O)c1ccccc1C2=O | 3.11 µM |
| CCN(CC)c1cc(C)c2cc(NC(=O)c3ccc(Br)o3)ccc2n1 | 11.3 µM |
